Screens: PubChem BioAssay, several laboratories
APJ ag = agonists of human APJ apelin receptor; P35414; CHO-K1 APJ PathHunter beta-arrestin, luminescence; 0% DMSO wells, 100% apelin; activation, % at 20 µM; 0.11% of 330,000 active; AID 2520;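 active = activation more than six SD over the plate average, tested at 20 µM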;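 also: 0% = DMSO alone and 100% = apelin-13 at 10 nM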
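Assay system – PathHunter CHO-K1 APJ (AGTRL-1) beta-arrestin reporter cells · Compound – one dose, 20 µM compound, 1% DMSO · Timing – compound 90 min 25 °C, reagent 1 h · Measured by – luminescence from split beta-galactosidase complementation, Galacton Star/Emerald II substrate · Measure – beta-arrestin recruitment to APJ as agonist activity, luminescent signal · Benchmarks – DMSO vs Apelin-13 10 nM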
APJ antagonist = APJ receptor antagonism. 0.32% of 330,000 active. inhibition, % at 20 µM. P35414. AID 2521. CHO-K1 APJ beta-arrestin complementation, luminescence;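 active = inhibition above about 40% at 20 µM, limit read from the data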;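 also: cells challenged with 10 nM apelin-13 agonist together with compound; plate controls were apelin-13 plus DMSO wells for no effect and DMSO wells lacking apelin-13 for full effect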
CXCR6 block = inhibitors of human CXCR6 receptor | O00574 | CHO-K1 PathHunter CXCR6 beta-arrestin, luminescence | inhibition, % at 20 µM | 0.36% of 360,000 active | AID 602244; in the data active = inhibition above about 34%, passing the limit was not always enough;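 also: antagonist mode with CXCL16 agonist at 10 nM final; 0% = 10 nM CXCL16 with DMSO and 100% = unstimulated wells without agonist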
Target sequence (O00574 whole entry, looked up): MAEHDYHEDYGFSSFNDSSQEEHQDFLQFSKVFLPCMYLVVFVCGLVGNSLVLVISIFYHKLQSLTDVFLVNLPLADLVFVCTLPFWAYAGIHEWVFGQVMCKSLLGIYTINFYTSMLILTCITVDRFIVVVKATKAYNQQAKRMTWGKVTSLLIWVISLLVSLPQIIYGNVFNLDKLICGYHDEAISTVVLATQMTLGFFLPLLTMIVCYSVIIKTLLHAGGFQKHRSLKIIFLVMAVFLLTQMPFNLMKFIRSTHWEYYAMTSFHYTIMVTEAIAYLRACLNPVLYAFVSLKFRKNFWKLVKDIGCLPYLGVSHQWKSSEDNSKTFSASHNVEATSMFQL
HTR2A ag = mouse HTR2A agonism via beta-arrestin recruitment; 0.66% of 360,000 active; AID 624169; CHO-K1 mHTR2A beta-arrestin complementation, luminescence; percent of 30 µM serotonin response; P35363; activation, % at 7.6 µM;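 active = activation above a run cutoff, the mean activation of all tested compounds plus 3 SD, cut at about 14% in these data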;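 also: 0% = plate median of compound wells and 100% = 30 µM serotonin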
Target sequence (P35363 whole entry, looked up): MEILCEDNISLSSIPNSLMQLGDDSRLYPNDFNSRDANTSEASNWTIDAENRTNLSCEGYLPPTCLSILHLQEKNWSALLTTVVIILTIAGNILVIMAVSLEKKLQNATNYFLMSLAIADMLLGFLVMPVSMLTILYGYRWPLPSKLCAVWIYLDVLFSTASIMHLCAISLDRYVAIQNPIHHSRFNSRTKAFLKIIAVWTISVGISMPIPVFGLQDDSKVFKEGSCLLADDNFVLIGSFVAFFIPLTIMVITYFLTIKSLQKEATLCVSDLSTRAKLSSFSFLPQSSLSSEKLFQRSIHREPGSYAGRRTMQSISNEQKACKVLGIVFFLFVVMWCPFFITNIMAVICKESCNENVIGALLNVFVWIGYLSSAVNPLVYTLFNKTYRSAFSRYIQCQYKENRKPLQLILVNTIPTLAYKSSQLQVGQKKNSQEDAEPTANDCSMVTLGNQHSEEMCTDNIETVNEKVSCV
CCR6 antagonist = CCR6 (human) receptor antagonism; 0.49% of 340,000 active; CHO-K1 CCR6 PathHunter beta-arrestin, luminescence, CCL20-stimulated; inhibition, % at 20 µM; P51684;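 active = compounds whose inhibition of the agonist-driven luminescence signal at 20 µM reaches about 50%, limit read from the data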;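 also: cells stimulated with CCL20 at 14 nM final; plate controls were DMSO with CCL20 for no effect and DMSO without agonist for full effect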
EBI2 antag = blocks human EBI2 receptor beta-arrestin signaling; inhibition, % at 5 µM; 0.81% of 360,000 active; P32249; AID 651636; EBI2 beta-arrestin recruitment, luminescence, 7a,25-OHC stimulated; in the data active = inhibition above about 38%;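 also: enzyme fragment complementation signal reports receptor beta-arrestin coupling in cells; 0% = agonist plus DMSO wells and 100% = wells without agonist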
EBI2 antag conf = confirmation of human EBI2 receptor antagonists. shares compounds with EBI2 antag. EBI2 beta-arrestin luminescence, 7a,25-OHC antagonism. inhibition, % at 5 µM. 29% of 2,400 active. AID 651997;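 active = inhibition of at least 50%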
EBI2 ag = EBI2 agonism counter-screen. AID 652000. activation, % at 5 µM. 2,400 tested, under 10 active. shares compounds with EBI2 antag. EBI2-expressing cells, agonist mode, luminescence, 60 min; 0% vehicle, 100% 7α,25-dihydroxycholesterol control;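 active = activation of at least 50%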
bGal cs = inhibits E. coli beta-galactosidase, counter-screen for EBI2 antagonists | 1% of 2,400 active | inhibition, % at 5 µM | purified beta-galactosidase, luminescent Galacton Star, 15 min | shares compounds with EBI2 antag;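 active = replicate-average signal at least 3 plate SD below neutral wells, shown as high inhibition, flagging enzyme-inhibiting false positives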;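 also: 0% = DMSO wells with enzyme and 100% = wells lacking enzyme; higher means stronger loss of beta-gal luminescence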
The depositor's hits bear a star; nt = no result shown. A selection: hits, their analogues and other compounds. The true share with any hit is near 2.1%.

SMILES | APJ ag | APJ antagonist | CXCR6 block | HTR2A ag | CCR6 antagonist | EBI2 antag | EBI2 antag conf | EBI2 ag | bGal cs
COc1ccc(-c2ccc(CN3C(C(C)C)C(=O)N(Cc4cn(CC5CCCCC5)nn4)CCS3(=O)=O)cc2)cc1OC (configuration not stated) | nt | nt | 7.7 | 4.8 | nt | 43.9* | 10.8 | 0.9 | -1.1
COC(=O)c1cc(=O)n(Cc2ccc3c(c2)OCO3)c(=Nc2ccccc2)s1 | -7.3 | 18.5 | 8.9 | -2.4 | 3.2 | 52.9* | 57.7* | -1.1 | -15.3
N#Cc1ccc(OCC(O)CN2CCN(C(c3ccccc3)c3ccccc3)CC2)cc1 (configuration not stated) | -1.4 | 2.5 | 3.5 | -16.9 | 9.5 | 88.6* | 58.9* | -0.9 | -11.0
CCOc1ccc(OCC(O)CN2CCN(S(=O)(=O)c3cccc(C(F)(F)F)c3)CC2)cc1 (configuration not stated) | nt | nt | -5.3 | -1.0 | 1.2 | 77.5* | 46.5 | 0.2 | 5.9
O=C(COc1ccccc1)N1CCN(S(=O)(=O)c2ccc(Cl)cc2)CC1 | 3.0 | -1.9 | -6.2 | -0.9 | 8.1 | 48.6* | 35.1 | -1.5 | -3.8
COc1cccc(NC(=O)CN(C)C(=O)CN2C(=O)NC3(CCCC3)C2=O)c1 | -5.2 | 24.3 | 4.1 | -7.8 | -1.9 | -8.2 | nt | nt | nt
CCN(CC(=O)NCc1ccc(F)cc1)C(=O)/C=C/c1ccc(OC)cc1 | 2.1 | 12.0 | 2.2 | -10.0 | 0.8 | 62.1* | 57.1* | 0.0 | 8.5
O=C(Nc1ccccc1F)Nc1ccccc1N1CCCCC1 | 2.1 | 5.9 | 7.7 | 1.2 | 15.7 | 53.1* | 6.4 | -1.5 | -14.2
O=C1c2cnc3nc(SCc4cccc(Cl)c4)nn3c2CC2c3ccccc3CCN12 (configuration not stated) | -7.4 | 22.1 | 15.7 | -3.8 | 23.3 | 41.7* | 24.1 | -4.3 | -6.8
CCOC(=O)c1ccc(N=c2sc(C(=O)OC)cc(=O)n2C2CC2)cc1 | 0.8 | 3.5 | 0.7 | 3.5 | 3.3 | 34.9 | nt | nt | nt
O=[N+]([O-])c1ccc(/C=N/N2CCN(Cc3ccccc3)CC2)cc1 | -0.2 | -6.2 | -8.2 | -3.1 | 15.2 | -3.0 | nt | nt | nt
CN(C)S(=O)(=O)c1ccc(C(=O)NCC(=O)N/N=C/c2ccccc2Cl)cc1 | 0.1 | 14.5 | -14.5 | 7.8 | 5.6 | 71.9* | 30.3 | 0.4 | 8.6
O=C1NN=C(c2ccc(Br)cc2)CC1c1ccc(Cl)cc1 (configuration not stated) | -2.9 | -4.4 | 9.5 | 5.6 | 10.1 | 74.0* | 51.9* | -1.7 | -2.4
COc1ccc(OCC(=O)N2CCN(C(=O)c3ccc([N+](=O)[O-])cc3)CC2)cc1 | -0.1 | 6.1 | -7.2 | -1.1 | -7.1 | 88.4* | 59.6* | 0.8 | 9.3
COC(=O)c1ccc(Oc2ccc(C(F)(F)F)cn2)cc1 | -3.9 | 5.4 | 4.1 | 0.4 | 5.5 | 43.5* | 38.3 | 1.8 | 1.2
O=c1c2cc(Br)ccc2[nH]c(=S)n1Cc1ccccc1 | -1.5 | 7.1 | -4.3 | -1.3 | 4.1 | 11.0 | nt | nt | nt
CC(C)C[C@H]1CNC(=S)N1C[C@H]1CCCN1C[C@H](CC(C)C)N1C[C@H](Cc2ccc(O)cc2)N(CCc2ccccc2)C1=S | nt | nt | 11.7 | -1.1 | nt | 43.5* | 14.2 | 0.8 | 8.4
CN(C)S(=O)(=O)c1ccc(Nc2ccc(-c3ccc4c(c3)OCCO4)nn2)cc1 | 3.5 | 1.9 | 2.2 | -2.1 | 2.4 | 29.6 | nt | nt | nt
Cc1cccc(N2CCN(C(=O)/C=C/c3cccs3)CC2)c1C | -3.6 | 14.3 | 2.0 | -0.2 | 9.2 | 84.9* | 57.5* | -0.7 | -13.0
Cc1ccc(C(=O)Nc2cccc(-c3cn4ccccc4n3)c2)cc1 | -1.3 | -43.1 | 3.1 | -1.4 | 11.6 | 3.1 | nt | nt | nt
Cc1ccn2c(NC3CCCC3)c(-c3ccccn3)nc2c1 | -2.3 | 33.2 | 21.3 | 0.8 | 17.1 | 14.9 | nt | nt | nt
O=C(CSc1ccc(Br)cc1)Nc1ccccc1Oc1ccccc1 | -1.1 | 0.3 | -9.7 | -1.5 | 5.4 | 53.8* | 20.5 | -0.2 | -14.5
O=C(Nc1ccc(OCC(=O)N2CCOCC2)cc1)c1ccccc1F | -1.0 | -0.6 | 13.1 | 3.7 | 9.7 | -9.4 | nt | nt | nt
CCN(CC)C(=O)c1cccc2c1C(=O)c1ccccc1-2 | 0.5 | -5.1 | -3.4 | 3.4 | 10.4 | 0.6 | nt | nt | nt
Cc1ccc(NC(=O)COC(=O)CN2C(=O)C3CCCCC3C2=O)cc1S(=O)(=O)N1CCOCC1 (configuration not stated) | -3.7 | 11.7 | 1.8 | 1.8 | 10.6 | -1.9 | nt | nt | nt
SMILES | APJ ag | APJ antagonist | CXCR6 block | HTR2A ag | CCR6 antagonist | EBI2 antag | EBI2 antag conf | EBI2 ag | bGal cs
COc1cccc(OCc2nnc(SCC(=O)N3c4ccccc4Sc4ccc(Cl)cc43)o2)c1 | -3.1 | -0.2 | 8.8 | -5.9 | -1.4 | 52.7* | 28.2 | 0.2 | -1.0
COC(=O)[C@]1(Cc2ccccc2)N[C@H](c2ccc(-c3ccc(F)cc3)cc2)[C@@H]2C(=O)N(C)C(=O)[C@@H]21 | -5.1 | 12.2 | 0.1 | -6.3 | 6.8 | 18.9 | nt | nt | nt
N#Cc1ccc(OCC(O)CN2CCN(c3ncc(C(F)(F)F)cc3Cl)CC2)cc1 (configuration not stated) | -4.0 | -7.8 | -12.3 | -3.5 | 11.6 | 48.4* | 32.4 | -1.2 | -16.2
CCc1nnc(NS(=O)(=O)c2ccc(NS(=O)(=O)c3ccccc3[N+](=O)[O-])cc2)s1 | -1.5 | 3.2 | -29.9 | 4.3 | -2.1 | 0.3 | nt | nt | nt
CCc1cc2cc(C(=O)N3CCN(Cc4ccccc4)CC3)sc2s1 | -2.7 | -1.9 | -4.0 | -4.2 | 7.5 | 96.5* | 85.2* | 0.6 | 5.1
COc1ccc(CCNC(=O)COC(=O)Cc2cccc3ccccc23)cc1 | 4.9 | -2.6 | -2.1 | 0.7 | 8.5 | -2.8 | nt | nt | nt
O=C(Cc1ccc(NC(=O)C2CCCN(C(=O)C3CCCC3)C2)cc1)Nc1cccc(C(=O)N2CCCC2)c1 (configuration not stated) | nt | nt | -4.1 | 9.0 | -2.1 | -4.8 | nt | nt | nt
COc1ccc(C(=O)OCC(=O)c2ccc(Br)s2)c(OC)c1 | 3.0 | -7.8 | 3.0 | -1.2 | 10.1 | -3.3 | nt | nt | nt
CC(=O)N1c2ccc(S(=O)(=O)NCCC(=O)Nc3ccc(C)c(F)c3)cc2CC1C (configuration not stated) | -2.7 | 0.5 | -4.1 | 0.8 | 7.2 | -8.1 | nt | nt | nt
C=CCN1C(=O)NC(c2ccccc2)(C(F)(F)F)S/C1=C(\C#N)c1nnc(N2CCOCC2)n1-c1ccccc1 (configuration not stated) | -4.4 | 9.3 | 5.3 | 1.2 | 17.8 | 52.8* | 52.6* | 0.6 | -12.0
CCOC(=O)CN1C(=O)S/C(=C/c2ccc(OC)c([N+](=O)[O-])c2)C1=O | 1.0 | 9.5 | 8.7 | 4.1 | 15.0 | 2.0 | nt | nt | nt
